Reference: PubChem BioAssay
Activity calls are given as the source filed them.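 The calls were made as follows, unless noted: active = potentiation averaged over duplicate wells exceeding buffer-only control mean by more than 3 SD; inactive = the rest.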

Tested on: not listed separately
Experiment: thallium flux activation in parental CHO cells, counter-screen for KCNQ1 potentiator project (AID 493006;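 active = duplicate-averaged activation above buffer control mean plus 5 SD of those controls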)
Conditions: parental CHO-K1 cells, FluxOR thallium flux, at 10 µM; active compounds read high
Outline: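 Test system: parental CHO-K1 cells, FluxOR dye-loaded / Probe or stimulus: potassium plus thallium depolarizing stimulus, 5x stock 12.5 mM K2SO4, Tl2SO4 / Timing: overnight 37 °C plating, 90 min dye, 20 min dark compound / Measured by: kinetic thallium-flux fluorescence / Read-out: max-minus-min fluorescence over baseline, percent of buffer-to-R-L3 span / Benchmarks: buffer and R-L3 controls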

Row | Structure (SMILES) | activation | outcome
1 | O=C(CC(=O)c1ccccc1O)c1cccc(F)c1 | 164% (active) | –
2 | CCC(C(=O)OCC(=O)NC(=O)NC(C)(C)C)c1ccccc1 (centres undefined) | – | inactive
3 | Cc1ccc(Cl)cc1NC(=S)N/N=C/c1cccc2ccccc12 | – | inactive

Molecular target: Potassium voltage-gated channel subfamily KQT member 1 (Homo sapiens) (UniProt P51787)
Sequence (P51787 whole entry, looked up): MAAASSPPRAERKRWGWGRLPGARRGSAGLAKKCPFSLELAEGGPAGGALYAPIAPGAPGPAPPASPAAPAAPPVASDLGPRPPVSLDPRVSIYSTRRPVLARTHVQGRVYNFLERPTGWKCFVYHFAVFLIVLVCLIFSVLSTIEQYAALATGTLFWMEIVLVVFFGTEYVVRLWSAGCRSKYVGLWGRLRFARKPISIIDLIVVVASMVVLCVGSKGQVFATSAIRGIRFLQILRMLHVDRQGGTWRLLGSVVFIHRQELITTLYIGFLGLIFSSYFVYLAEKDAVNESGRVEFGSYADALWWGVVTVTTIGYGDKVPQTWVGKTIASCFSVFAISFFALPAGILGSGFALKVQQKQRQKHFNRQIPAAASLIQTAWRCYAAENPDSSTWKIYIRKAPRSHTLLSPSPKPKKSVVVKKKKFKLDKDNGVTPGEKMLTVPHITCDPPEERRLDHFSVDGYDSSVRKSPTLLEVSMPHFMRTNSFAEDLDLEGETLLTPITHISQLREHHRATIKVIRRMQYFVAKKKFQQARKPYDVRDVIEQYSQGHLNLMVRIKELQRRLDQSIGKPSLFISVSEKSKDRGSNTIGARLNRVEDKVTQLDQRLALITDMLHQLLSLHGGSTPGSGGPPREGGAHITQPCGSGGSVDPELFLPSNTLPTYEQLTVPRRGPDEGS
Experiment: KCNQ1 potassium channel potentiators, confirmation, FluxOR thallium flux, CHO cells, duplicates (AID 493007);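 as to outcome: cells depolarized by a potassium plus thallium sulfate stimulus after compound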;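 as to potentiation: 0% = buffer-only wells and 100% = R-L3 activator control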
Conditions: KCNQ1 cell line, FluxOR thallium flux fluorescence, at 10 µM; active compounds read high, % of reference activator effect, buffer zero
Outline: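 Assay system: CHO cells carrying KCNQ1 | Controls: Buffer and R-L3 controls | Schedule: FluxOR dye loading 90 min, compound exposure 20 min, room temperature | Read-out: Baseline-normalized fluorescence change, percent of buffer-to-R-L3 range | Replicates: Each compound tested in duplicate | Technique: Kinetic thallium influx fluorescence with FluxOR dye, 10 s baseline, 110 s post-stimulus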

Row | Structure (SMILES) | potentiation | outcome
4 | Cc1ccc(OCC(=O)NNC(=S)NC(=O)c2cccs2)c(C)c1 | 76.5% (active) | –
5 | Cc1ccc(-c2nc3c(Cl)cc(Cl)cc3c(=O)n2O)cc1 | 414% (active) | –
6 | O=C(CN1C2=NCCCN2c2ccccc21)c1ccc2c(c1)OCO2 | – | inactive
7 | CCOc1ccccc1C1CC(=O)Nc2cc3c(cc21)OCCO3 (centres undefined) | – | inactive
8 | CCOc1ccc(C2C(C#N)=C(N)N(c3sc4c(c3C#N)CCCC4)C3=C2C(=O)CCC3)cc1 (centres undefined) | – | inactive
9 | COc1ccc(NC(=S)NC(=O)c2ccccc2Cl)cc1 | – | inactive
10 | S=c1[nH]nc(-c2cccs2)n1/N=C/c1c(Cl)cccc1Cl | 30% (active) | –
11 | S=c1[nH]nc(-c2ccc(Cl)cc2)n1/N=C/C=C/c1ccco1 | 32% (active) | –
12 | CCn1c(SCC(=O)NC(=O)NCc2ccco2)nc2sc(C)c(C)c2c1=O | 40.5% (active) | –
13 | O=c1[nH]cc(-c2ccccc2)c(=O)[nH]1 | – | inactive
14 | O=C(C1CCCCC1)N(CCN1CCCC1)c1nc2ccccc2s1 | – | inactive
15 | CN(C(=O)c1cc(COc2c(F)cccc2F)on1)C1CCOC1 (centres undefined) | – | inactive
16 | CCOC(=O)c1ccc(Nc2nc(N3CCOCC3)nc(N3CCOCC3)n2)cc1 | – | inactive
17 | CC(C)c1ccc(/C=C2\SC(N3CCOCC3)=NC2=O)cc1 | – | inactive
18 | CCC(O)(CC)C(=O)NN(C(=O)CCl)c1ccccc1 | – | inactive
19 | CCCC(=O)Nc1ccc(S(=O)(=O)N2CCC(c3nc4ccccc4[nH]3)CC2)cc1 | – | inactive
